What was measured:
Canis familiaris [1] = experiment: AUC (0 to 8 hrs) in fasted Beagle dog assessed as ertapenem level at 1 mg/kg, iv by LC-MS/MS method; type: ADME, organism-based, Canis lupus familiaris, Plasma; set-up: time < 8 hr, dose 1 mg/kg, route intravenous; settings: in vivo
[2] = Stability in rat plasma assessed as compound remaining at 50 uM at 37 degC after 60 mins by LC-MS/MS method; type: ADME, cell-free; settings: read-out: Stability
Summary of the method: (§1)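 Prodrugs were incubated in rat or human plasma for 60 min. Disappearance of prodrug and concomitant appearance of ertapenem were followed by LC-MS/MS, and in selected cases monoesters from partial hydrolysis were also monitored. Ertapenem itself was incubated the same way as a control.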

Rattus norvegicus [3] = experiment: AUC (0 to 8 hrs) in fasted Sprague-Dawley rat assessed as ertapenem level at 10 mg/kg dosed through intraduodenal route by LC-MS/MS method; type: ADME, organism-based, Plasma; set-up: time < 8 hr, dose 10 mg/kg, route intraduodenal; settings: in vivo, other
Summary of the method: (§2)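 Prodrugs were given intraduodenally to bypass stomach acid. Plasma was sampled at intervals over 8 h, and parent prodrug, the two monoester metabolites and ertapenem were quantified by LC-MS/MS. The lower limit of quantitation was 5 nM. AUC(0–8) was used, and it differed from AUC(0–∞) by ±20%. Vehicles were 30% Captisol or 0.5% methylcellulose, as solution or suspension depending on compound.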

Canis familiaris [4] = experiment: AUC (0 to 8 hrs) in fasted Beagle dog assessed as ertapenem level at 10 mg/kg dosed through intraduodenal route by LC-MS/MS method; type: ADME, organism-based, Canis lupus familiaris, Plasma; set-up: time < 8 hr, dose 10 mg/kg, route intraduodenal; settings: in vivo, other; summary of the method: as §2
Rattus norvegicus [5] = experiment: Oral bioavailability in fasted Sprague-Dawley rat assessed as ertapenem level at 10 mg/kg dosed through intraduodenal route by LC-MS/MS method; type: ADME, organism-based; settings: in vivo
Summary of the method: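 After intraduodenal dosing, plasma over 8 h was analysed by LC-MS/MS. Bioavailability was calculated as dose-normalized AUC of ertapenem formed from the prodrug divided by dose-normalized AUC of ertapenem dosed iv. Vehicle was 30% Captisol or 0.5% methylcellulose.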

[6] = Stability in pH 2.0 simulated gastric fluid assessed as compound degradation to beta-lactam ring open products at 1 uM after 60 mins by LC-MS/MS method; type: ADME; settings: read-out: Drug degradation
Summary of the method: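 Incubation was in simulated gastric fluid (SGF, pH 2.0) for 60 min, with loss to the β-lactam ring-opened product measured by LC-MS/MS.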

[7] = Stability in human plasma assessed as compound remaining at 50 uM at 37 degC after 60 mins by LC-MS/MS method; type: ADME, cell-free; settings: read-out: Stability; summary of the method: as §1
[8] = AUC (0 to 8 hrs) in fasted Sprague-Dawley rat at 1 mg/kg, iv by LC-MS/MS method; type: ADME, organism-based; set-up: time < 8 hr, dose 1 mg/kg, route intravenous; settings: plasma
Rattus norvegicus [9] = experiment: Oral bioavailability in fasted Sprague-Dawley rat assessed as ertapenem and monoetser metabolites level at 10 mg/kg dosed through intraduodenal route by LC-MS/MS method; type: ADME, organism-based; settings: in vivo
Summary of the method: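 Total absorption followed intraduodenal dosing with LC-MS/MS of plasma over 8 h. It was calculated as the combined dose-normalized AUC of circulating parent prodrug, ertapenem and two monoesters, divided by dose-normalized AUC of ertapenem given iv. Vehicle was 30% Captisol or 0.5% methylcellulose.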

[10] = Stability in pH 7.4 phosphate buffer assessed as compound remaining at 50 uM after 3 hrs by LC-MS/MS method; type: physicochemical; settings: read-out: Stability
[11] = Stability in pH 6.5 simulated gastrointestinal fluid assessed as compound remaining at 50 uM after 3 hrs by LC-MS/MS method; type: ADME; settings: read-out: Stability
Summary of the method: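 Compounds at 50 μM were incubated in fasted-state simulated intestinal fluid (FaSSIF, pH 6.5) for over 3 h. Percent remaining was determined by LC-MS/MS.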

Which AUC (Canis familiaris [1]) does the source give for `C[C@@H](O)[C@H]1C(=O)N2C(C(=O)[O-])=C(S[C@@H]3CN[C@H](C(=O)Nc4cccc(C(=O)O)c4)C3)[C@H](C)[C@H]12.O.[Na+]` here?
The AUC was 8.9 µM·h.

And the remaining at 1 h, 50 µM [2]?
Its remaining at 1 h, 50 µM is 100%.

And the AUC (Rattus norvegicus [3])?
Its AUC is 0.5 µM·h.

What about the AUC (Canis familiaris [4]) of the same molecule?
The AUC was 1.4 µM·h.

What about the F (Rattus norvegicus [5]) of the same molecule?
The F was 0.7%.

And the degraded at 1 h, 1 µM [6]?
The degraded at 1 h, 1 µM was greater than 25%.

What about the remaining at 1 h, 50 µM [7] of the same molecule?
Its remaining at 1 h, 50 µM is 100%.

What about the AUC(0-t) at 8 h [8] of the same molecule?
The AUC(0-t) at 8 h was 7.8 µM·h.

And the F (Rattus norvegicus [9])?
The F was 0.7%.

And the remaining at 3 h, 50 µM [10]?
The remaining at 3 h, 50 µM was greater than 95%.

What about the remaining at 3 h, 50 µM [11] of the same molecule?
Its remaining at 3 h, 50 µM is greater than 95%.

— ChEMBL document CHEMBL3351346, “Design, synthesis, structure-function relationship, bioconversion, and pharmacokinetic evaluation of ertapenem prodrugs” (J Med Chem, 2014)
